This is an account of results in ChEMBL document CHEMBL1156653, “Bioactive asterric acid derivatives from the Antarctic ascomycete fungus Geomyces sp” (J Nat Prod, 2008).

Values after ≈ are worked out from the molar mass of the structure shown. Bounds are passed on as bounds.

What all share (format): functional, organism-based
Assay [1] deals with Aspergillus fumigatus. The assay can be described thus: Antifungal activity against Aspergillus fumigatus ATCC 10894. An outline of the steps: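 A. fumigatus grown on potato dextrose agar, then in broth at 28 °C for 48 h. Final inoculum was 10^4 mycelial fragments/mL in PDB. Samples were 10 mg/mL DMSO stocks, serially diluted and tested in triplicate. A595 was read after incubation. IC50 came from the inhibition-rate vs concentration plot. MIC was the lowest concentration giving complete growth inhibition.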

For assay [2], the system named is Streptococcus pneumoniae. The assay can be described thus: Antimicrobial activity against Streptococcus pneumoniae CGMCC 1.1692. An outline of the steps:
(§1)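 Bacteria grown on Mueller-Hinton agar, then in broth at 37 °C for 24 h. Final suspension was 10^6 cells/mL in MHB. Samples were 10 mg/mL DMSO stocks, serially diluted and tested in triplicate. Absorbance at 595 nm was read after incubation. IC50 came from plotting inhibition rate vs concentration. MIC was the lowest concentration completely inhibiting growth.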

The subject of assay [3] is Staphylococcus aureus. The assay can be described thus: Antimicrobial activity against Staphylococcus aureus ATCC 6538. An outline of the steps: as §1
The test system of assay [4] is Escherichia coli. The assay is described as follows: Antimicrobial activity against Escherichia coli CGMCC 1.2340. The procedure, abridged: as §1

As for `CCCCOC(=O)c1c(O)cc(C)cc1Oc1c(OC)cc(O)cc1C(=O)OC` [BUTYL ASTERRATE], the concentration for half-maximal inhibition (IC50) in assay [1], in assay [2], in assay [3] and in assay [4] was more than 50 µM each time.
For `CCOC(=O)c1c(O)cc(C)cc1Oc1c(OC)cc(O)cc1C(=O)OC` [ETHYL ASTERRATE], the IC50 in assay [1], in assay [2], in assay [3] and in assay [4] was more than 50 µM in each case.
As to `OC(Cn1cncn1)(Cn1cncn1)c1ccc(F)cc1F` [FLUCONAZOLE], in assay [1], 7.35 µM corresponded to half-maximal inhibition (IC50) and the MIC is 163 µM (≈ 50 µg/mL).
For `COC(=O)c1cc(OC(=O)c2c(O)cc(C)cc2Oc2c(OC)cc(O)cc2C(=O)OC)cc(OC)c1Oc1cc(C)cc(O)c1C(=O)OC` [GEOMYCIN A], the IC50 in assay [1], in assay [2], in assay [3] and in assay [4] was more than 50 µM in each case.
With `COC(=O)c1cc(OC(=O)c2c(O)cc(C)cc2Oc2c(OC)cc(O)cc2C(=O)OC)cc(OC)c1Oc1cc(C)cc(O)c1C(=O)O` [GEOMYCIN B], in assay [1], inhibition was half-maximal at 0.86 µM (IC50) and the MIC was determined as 29.5 µM (≈ 20 µg/mL).
Turning to `COC(=O)C1=CC(=O)C=C(OC)[C@]12Oc1cc(C)cc(OC(=O)c3c(O)cc(C)cc3Oc3c(OC)cc(O)cc3C(=O)OC)c1C2=O` [GEOMYCIN C], the IC50 in assay [2] is 36.2 µM; in assay [3], 17.3 µM; in assay [4], 12.9 µM. In addition, the MIC in assay [2] came to 152 µM (≈ 100 µg/mL); in assay [3] it was 75.8 µM (≈ 50.1 µg/mL); in assay [4], 30.3 µM (≈ 20 µg/mL).
In assay [4], `CN[C@@H]1[C@H](O[C@H]2[C@H](O[C@H]3[C@H](O)[C@@H](O)[C@H](N=C(N)N)[C@@H](O)[C@@H]3N=C(N)N)O[C@@H](C)[C@]2(O)C=O)O[C@@H](CO)[C@H](O)[C@H]1O` [STREPTOMYCIN] showed an IC50 of 1.05 µM and an MIC of 11.2 µM (≈ 6.51 µg/mL).

Broadly, the IC50 is the concentration that gives 50% inhibition. High values mean a need for much substance, low ones inhibition by little substance. The MIC is the lowest concentration that inhibits growth of the organism.
